Target: Kynurenine 3-monooxygenase (Rattus norvegicus, UniProt O88867)
Assay: Inhibition of Kynurenine-3-hydroxylase enzyme isolated from the rat liver
Summary of the method: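 Enzyme source: P2 mitochondrial pellet from rat liver, resuspended in 0.32 M sucrose. Activity measured as ³HOH release from 3-[³H]-L-kynurenine at its K_m concentration, 37 °C, under conditions linear with time and enzyme protein. Five inhibitor concentrations tested. IC50 taken as the mean of at least 2 experiments run in duplicate, with variation <20%.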

Sequence of Kynurenine 3-monooxygenase (O88867 whole entry): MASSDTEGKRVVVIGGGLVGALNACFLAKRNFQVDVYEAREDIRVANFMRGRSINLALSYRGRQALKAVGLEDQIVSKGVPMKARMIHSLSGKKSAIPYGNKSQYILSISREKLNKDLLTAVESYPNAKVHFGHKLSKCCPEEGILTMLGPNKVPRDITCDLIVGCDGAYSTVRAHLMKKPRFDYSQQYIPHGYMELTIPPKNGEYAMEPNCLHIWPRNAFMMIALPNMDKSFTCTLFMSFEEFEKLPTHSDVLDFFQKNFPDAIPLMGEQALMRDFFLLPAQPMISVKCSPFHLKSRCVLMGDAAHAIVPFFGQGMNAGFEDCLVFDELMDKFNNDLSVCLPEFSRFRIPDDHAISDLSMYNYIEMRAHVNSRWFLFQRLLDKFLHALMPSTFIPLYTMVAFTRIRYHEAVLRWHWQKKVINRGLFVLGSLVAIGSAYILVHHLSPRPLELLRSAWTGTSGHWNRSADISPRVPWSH

Row | IC50 [nM] | Compound
1 | 1900 | COC(=O)C(=O)CC(=O)c1ccc(Cl)c(Cl)c1 [4-(3,4-Dichloro-phenyl)-2-hydroxy-4-oxo-but-2-enoic acid methyl ester]
2 | 1900 | COC(=O)C(=O)CC(=O)c1cccc(Cl)c1 [4-(3-Chloro-phenyl)-2-hydroxy-4-oxo-but-2-enoic acid methyl ester]
3 | 1900 | COC(=O)C(=O)CC(=O)c1ccc(Br)cc1 [4-(4-Bromo-phenyl)-2-hydroxy-4-oxo-but-2-enoic acid methyl ester]
4 | 1700 | O=C(O)C(=O)CC(=O)c1cccc(Br)c1 [(Z)-4-(3-Bromo-phenyl)-2-hydroxy-4-oxo-but-2-enoic acid]

Reference: BindingDB's records for doi:10.1021/jm990396t (Glaxo Wellcome Research and Development, 2000)
